A selection: hits, their analogues and other compounds. The true share with any hit is near 1.4%.
HKDC1 inh = inhibitors of human hexokinase HKDC1. AID 493160. recombinant HKDC1, G6PDH/diaphorase resazurin coupled fluorescence. inhibition, % at 20 µM. 0.16% of 340,000 active. Q2TB90;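 active = inhibition above about 35% when tested at 20 µM, limit read from the data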
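Incubation: 90 min at room temperature in dark / Material: recombinant HKDC1 (HK5) hexokinase enzyme, produced in-house / Quantity: enzyme 5 µg/mL final / Compound: one dose of 20 µM, 1% DMSO / Reagent: glucose and ATP substrates / Buffer or medium: Tris pH 8.0 buffer with MgCl2, Tween-20, BSA, BME / Technique: resorufin fluorescence at 613 nm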
iPSC survival up = increases survival of single human iPS cells; hiPSC single-cell survival, ATPlite luminescence; 100% = ROCK inhibitor wells, 0% = DMSO; survival enhancement, % at 20 µM; 0.044% of 360,000 active; in the data active = survival enhancement above about 18%;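 also: cells exposed to compounds for 16 hours before the ATP read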
APOBEC3G inh = blocks human APOBEC3G single-stranded DNA deamination. recombinant A3G, ssDNA deamination FAM/TAMRA fluorescence. 0.28% of 330,000 active. inhibition, % at 20 µM. AID 493012;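 active = inhibition of at least 40% at 20 µM, with no more than 30% in the related APOBEC3A deaminase screen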
PfG6PD inh = PfG6PD (Plasmodium falciparum) enzyme inhibition; AID 504690; PfGluPho enzyme, NADPH resazurin-diaphorase fluorescence; 0.78% of 350,000 active; inhibition, % at 20 µM;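 active = inhibition reaching at least a set limit at 20 µM in the primary screen, cut at about 59% in these data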
APOBEC3A inh = inhibitors of human APOBEC3A DNA deaminase | P31941 | recombinant A3A, FAM/TAMRA ssDNA deamination fluorescence | inhibition, % at 20 µM | 0.41% of 330,000 active | AID 493011;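 active = at least 40% inhibition at 20 µM here, with at most 30% in a related deaminase screen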
Target sequence (P31941 whole entry, looked up): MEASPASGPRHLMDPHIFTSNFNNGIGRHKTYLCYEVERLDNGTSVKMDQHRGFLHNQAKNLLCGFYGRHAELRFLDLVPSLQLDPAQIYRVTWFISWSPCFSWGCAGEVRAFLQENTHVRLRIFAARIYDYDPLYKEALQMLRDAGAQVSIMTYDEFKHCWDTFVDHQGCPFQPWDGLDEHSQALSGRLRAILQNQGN
PfGluPho conf = confirmation of Plasmodium falciparum G6PD inhibitors. shares compounds with PfG6PD inh. recombinant PfGluPho, NADPH-diaphorase-resazurin fluorescence. inhibition, % at 20 µM. 34% of 2,400 active. AID 504753;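 active = inhibition of at least 50% at 20 µM in any single replicate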
Diaphorase 10uM = diaphorase inhibition or oxidation at 10 uM NADPH | shares compounds with PfG6PD inh | diaphorase-coupled resazurin reduction, fluorescence, NADPH 10 uM | inhibition, % at 20 µM | 39% of 820 active | AID 504862;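 active = average inhibition reaching 50% or more with the compound at 20 µM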;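 also: resorufin red fluorescence formed as diaphorase reduces resazurin using NADPH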
Diaphorase 30uM = counter-screen for P. falciparum G6PD inhibitors: diaphorase inhibitors, oxidizers. inhibition, % at 20 µM. Diaphorase/resazurin coupled assay, resorufin fluorescence, 30 uM NADPH. shares compounds with PfG6PD inh. 29% of 820 active. AID 504863;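 active = inhibition averaging 50% or more, tested at 20 µM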
Numbers stand for hits; – = inactive; · = no result shown.

SMILES	HKDC1 inh	iPSC survival up	APOBEC3G inh	PfG6PD inh	APOBEC3A inh	PfGluPho conf	others
Cc1cc(NC(=O)c2oc3ccccc3c2C)ccc1-n1cnnn1	–	–	–	111	–	73	Diaphorase 10uM=72;Diaphorase 30uM=–
CC(=O)C1=CCC(c2ccco2)N(S(=O)(=O)c2ccc(C)cc2)C1 (stereo not drawn)	·	–	·	·	·	·
CN(CC(=O)Nc1ccccc1Br)C(=O)c1sccc1-c1ccccc1	–	–	–	–	–	·
Cc1c(C(=O)Nc2nnc(C(F)(F)F)s2)oc2ccccc12	–	–	–	104	–	71	Diaphorase 10uM=83;Diaphorase 30uM=68
O=C(NCCc1ccccc1)c1nc(-c2cccs2)no1	–	–	–	–	–	·
COc1ccc(NCC(=O)N/N=C/C2CCCCC2)cc1	–	–	–	69	–	–
CCc1ccc(C(O)c2ncc(-c3ccccc3C(F)(F)F)[nH]2)cc1 (stereo not drawn)	·	–	·	·	·	·
Cc1ccc(NC(=O)COc2nsnc2N2CCOCC2)cc1Cl	–	–	–	–	–	·
O=[N+]([O-])c1ccccc1C=NNc1ccccc1	–	–	·	–	·	·
Cc1ccc(S(=O)(=O)N(C)C)cc1NC(=O)CSc1nc2ncc(Cl)cc2[nH]1	–	–	–	66	–	52	Diaphorase 10uM=–;Diaphorase 30uM=–
Cc1[nH]c2ccccc2c1/C=N/Nc1nncn1N	–	–	–	69	–	60	Diaphorase 10uM=–;Diaphorase 30uM=–
COc1ccc(CN2CCc3ccccc3C2)c(OC)c1	–	–	–	–	–	·
COc1cc(OC)cc(C(=O)NCC(=O)N2CCN(c3ccc(O)cc3)CC2)c1	–	–	–	59.8	–	–
N#Cc1c(N2CCCC2)nc(N)c2c(N)nc(N3CCCC3)cc12	–	–	–	107	–	–
CCOC(=O)c1nc2sc(C)c(C)c2c(=O)[nH]1	–	–	–	–	–	·
O=c1cc(CSc2nnc(Nc3ccccc3F)s2)nc2sccn12	–	–	–	–	–	·
COc1cccc(C(=O)Nc2nnc(C(C)C)s2)c1	–	–	–	91	–	56	Diaphorase 10uM=59;Diaphorase 30uM=–
C=CCc1cccc(/C=N/NC(=O)c2ccccc2Br)c1O	–	–	–	74.7	–	–
S=c1nc2[nH]c3ccccc3c2n[nH]1	–	–	·	66.4	·	–
Cc1c(N2C(=O)C3C4C=CC(C4)C3C2=O)c(=O)n(-c2ccccc2)n1C (stereo not drawn)	–	–	–	–	–	·
O=S(=O)(N=C1C=CC(=NS(=O)(=O)c2ccccc2)c2ccccc21)c1ccccc1	·	–	·	62	·	–
O=C1/C(=N\S(=O)(=O)c2cccs2)C([n+]2ccccc2)=C([O-])c2ccccc21	–	–	–	65	–	–
CCOc1ccc(N(CC(=O)N/N=C/c2cc([N+](=O)[O-])ccc2Cl)S(C)(=O)=O)cc1	–	–	–	87	–	60	Diaphorase 10uM=72;Diaphorase 30uM=–
Cc1ccc(/C=N/NC(=O)CSCc2ccc(Cl)cc2)cc1	–	–	–	59	–	–
COc1ccc(NC(=O)n2ncc3c(C)cccc32)cc1	–	–	–	69	–	–
SMILES	HKDC1 inh	iPSC survival up	APOBEC3G inh	PfG6PD inh	APOBEC3A inh	PfGluPho conf	others
Cc1cc(C)n(Cc2ccc(Cl)cc2Cl)c(=O)c1S(=O)(=O)c1ccccc1	–	–	–	71	–	–
COc1ccc(C(=O)Nc2cc(OC)c(NC(=O)Nc3ccccc3)cc2OC)cc1	·	–	·	–	·	·
COc1ccc(/C=C2\C(=O)NC(=O)c3ccccc32)cc1OC	–	–	·	69	·	–
C#CCOCCOCCOCCNc1nc(N2CCN(C(=O)CCCCCCCCCCNC(=O)[C@@H](CCC(=O)O)n3cc(CCCCCN)nn3)CC2)nc(N2CCN(C(=O)CCCCCCCCCCNC(=O)[C@H](CCCCN)n3cc(C[C@@H](C)CC)nn3)CC2)n1	–	–	–	–	–	·
N#C/C(=C/c1ccc(-c2ccc([N+](=O)[O-])cc2)o1)c1nnc(N2CCOCC2)n1-c1ccccc1	–	–	·	–	·	·
O=c1cc(CSc2nc3cc(Cl)ccc3o2)nc2sccn12	–	–	–	79.7	–	–
NS(=O)(=O)c1cccc(NC(=O)COC(=O)CN2C(=O)c3ccccc3C2=O)c1	–	–	–	–	–	·
c1ccc(Cc2nn3c(COc4ccccc4)nnc3s2)cc1	–	–	–	63	–	–
Cc1[nH]c(=O)[nH]c(=O)c1N1CCOCC1	–	–	–	–	–	·
